Measured values of several laboratories.
Protocols differ between the studies behind these lines.
Target: Adenosine receptor A3 (ADORA3, Homo sapiens, UniProt P0DMS8)
Sequence (P0DMS8 1-318, as in one of the studies): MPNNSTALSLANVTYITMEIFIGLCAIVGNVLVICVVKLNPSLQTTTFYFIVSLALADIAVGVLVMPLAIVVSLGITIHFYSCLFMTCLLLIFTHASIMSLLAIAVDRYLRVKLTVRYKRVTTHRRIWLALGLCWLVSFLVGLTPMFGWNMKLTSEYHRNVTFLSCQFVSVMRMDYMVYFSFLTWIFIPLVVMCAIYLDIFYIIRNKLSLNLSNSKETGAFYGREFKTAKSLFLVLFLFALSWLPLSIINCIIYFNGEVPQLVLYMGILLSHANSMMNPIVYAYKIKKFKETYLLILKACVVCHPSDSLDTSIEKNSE

Compound	assay	setting	Ki [nM]
CNC(=O)[C@@]12C[C@@H]1[C@@H](n1cnc3c(NCc4cn(C56CC7CC(CC(C7)C5)C6)nn4)nc(Cl)nc31)[C@H](O)[C@@H]2O	ligand displacement, radioligand	cell membranes	38.1
CCCN1CCCn2c1nc1c2c(=O)n(C)c(=O)n1C	ligand displacement, radioligand	cell membranes	> 10000
Nc1nc2c(cnn2CCc2ccccc2)c2nc(-c3ccco3)nn12	ligand displacement in cells, BRET	–	158
COCCOc1ccc(N2CCN(CCn3ncc4c3nc(N)n3nc(-c5ccco5)nc43)CC2)cc1	ligand displacement, radioligand	cell membranes	> 1000
CC(C)=CCNc1ncnc2c1ncn2[C@@H]1O[C@H](CO)[C@@H](O)[C@H]1O	ligand displacement, radioligand	cell membranes	159
O[C@@H]1[C@H](O)[C@@H]2C[C@@H]2[C@H]1n1cnc2c(NCc3cn(C45CC6CC(CC(C6)C4)C5)nn3)nc(Cl)nc21	ligand displacement, radioligand	cell membranes	2190
OC[C@@]12C[C@@H]1[C@@H](n1cnc3c(NC(C4CCCC4)C4CCCC4)nc(Cl)nc31)[C@H](O)[C@@H]2O	ligand displacement, radioligand	–	4380
CNC(=O)[C@@]12C[C@@H]1[C@@H](n1cnc3c(NCc4cn(-c5ccc(C(=O)NCCCF)cc5)nn4)nc(Cl)nc31)[C@H](O)[C@@H]2O	ligand displacement, radioligand	cell membranes	36.7
Nc1nc2ccc(Cl)cc2c2nc(-c3ccco3)nn12	ligand displacement in cells, BRET	–	7.59
CCNC(=O)C1OC(n2cnc3c(N)nc(NN=CC4CCC=CO4)nc32)C(O)C1O (stereo not shown)	ligand displacement, radioligand	–	16
CCCCCN1CCCn2c1nc1c2c(=O)n(C)c(=O)n1C	ligand displacement, radioligand	cell membranes	> 10000
CNC(=O)[C@@]12C[C@@H]1[C@@H](n1cnc3c(NCc4cccc(Cl)c4)nc(C#Cc4cccc(C(=O)NCCOCCOCCOCCOCCOCCOCCC(=O)N5CCC(c6ccc(-c7cc(C(=O)O)cc8cc(-c9ccc(C(F)(F)F)cc9)ccc78)cc6)CC5)c4)nc31)[C@H](O)[C@@H]2O	ligand displacement in cells, radioligand	–	3.6
CN1CCCn2c1nc1c2c(=O)n(C)c(=O)n1C	ligand displacement, radioligand	cell membranes	> 10000
NC1C(O)C(n2cnc3c(NCc4cccc(I)c4)ncnc32)C2CC12 (stereo not shown)	ligand displacement, radioligand	cell membranes	5460
CCCCn1c(=O)c2[nH]c(C34CC5CC(CC3C5)C4)nc2n(CCCO)c1=O	ligand displacement, radioligand	cell membranes	> 1000
O=C(NCCC(c1ccccc1)c1ccccc1)[C@H]1S[C@@H](n2cnc3c(NCc4cccc(I)c4)ncnc32)[C@H](O)[C@@H]1O	ligand displacement, radioligand	–	116
